ChEMBL document CHEMBL3286298 (Eur J Med Chem, 2014)

Legend:
[1] = Chemical stability of compound in phosphate buffer assessed as first order rate constant of disappearance of drug at pH 7.88 by HPLC analysis; type: physicochemical
How it was run: (§1)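 Methanol solution of compound mixed into 4 ml phosphate buffer (pH 2.21, 5.86, 7.33 or 7.88), held at 37 °C; samples taken at 0, 1, 3, 6, 12, 24 h and analysed by reverse-phase HPLC (methanol/water 70:30, pH 2.86, UV 219 nm). Pseudo-first-order Kdisapp from linear regression of ln peak area against time in hours; t1/2 derived from it.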

[2] = Chemical stability of compound in phosphate buffer assessed as half life at pH 7.88 by HPLC analysis; type: physicochemical; how it was run: as §1
[3] = system: Brain; assay: Metabolic stability in mouse brain assessed as first order rate constant of disappearance of drug by HPLC analysis; type: ADME, tissue-based
How it was run: (§2)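 Incubation in mouse plasma extract or brain homogenate at 37 °C; remaining compound measured by HPLC (UV 219 nm). Pseudo-first-order Kdisapp from linear regression of ln peak area against time in minutes; half-life derived from it.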

[4] = Chemical stability of compound in phosphate buffer assessed as first order rate constant of disappearance of drug at pH 5.86 by HPLC analysis; type: physicochemical; how it was run: as §1
[5] = system: Brain; assay: Drug uptake in Kunming mouse brain […] iv ibuprofen administered as single dose by HPLC analysis relative to ibuprofen; type: ADME, organism-based; details: in vivo
[6] = Metabolic stability in mouse brain assessed as compound half life by HPLC analysis; type: ADME, tissue-based; how it was run: as §2
[7] = Chemical stability of compound in phosphate buffer assessed as half life at pH 2.21 by HPLC analysis; type: physicochemical; how it was run: as §1
[8] = Metabolic stability in mouse plasma assessed as first order rate constant of disappearance of drug by HPLC analysis; type: ADME, cell-free; how it was run: as §2
[9] = Chemical stability of compound in phosphate buffer assessed as first order rate constant of disappearance of drug at pH 7.33 by HPLC analysis; type: physicochemical; how it was run: as §1
[10] = Chemical stability of compound in phosphate buffer assessed as half life at pH 7.33 by HPLC analysis; type: physicochemical; how it was run: as §1
[11] = system: Brain; assay: AUC (0 to t) in Kunming mouse brain […] iv ibuprofen administered as single dose by HPLC analysis; type: ADME, organism-based; details: in vivo
[12] = system: Brain; assay: Drug uptake in Kunming mouse brain assessed as concentration efficiency […] iv ibuprofen administered as single dose by HPLC analysis relative to ibuprofen; type: ADME, organism-based; details: in vivo
[13] = Chemical stability of compound in phosphate buffer assessed as half life at pH 5.86 by HPLC analysis; type: physicochemical; how it was run: as §1
[14] = Metabolic stability in mouse plasma assessed as compound half life by HPLC analysis; type: ADME, cell-free; how it was run: as §2
[15] = Chemical stability of compound in phosphate buffer assessed as first order rate constant of disappearance of drug at pH 2.21 by HPLC analysis; type: physicochemical; how it was run: as §1
[16] = Tmax in Kunming mouse blood at 48 mmol/g, iv administered as single dose by HPLC analysis; type: ADME, organism-based
[17] = system: Brain; assay: AUC (0 to t) in Kunming mouse brain at 48 mmol/g, iv administered as single dose by HPLC analysis; type: ADME, organism-based; details: in vivo
[18] = AUC (0 to t) in Kunming mouse blood at 48 mmol/g, iv administered as single dose by HPLC analysis; type: ADME, organism-based
[19] = Cmax in Kunming mouse brain at 48 mmol/g, iv administered as single dose by HPLC analysis; type: ADME, organism-based; design: dose 48 mmol/g, route intravenous
[20] = Mean residence time in Kunming mouse blood at 48 mmol/g, iv administered as single dose by HPLC analysis; type: ADME, organism-based
[21] = Cmax in Kunming mouse blood at 48 mmol/g, iv administered as single dose by HPLC analysis; type: ADME, organism-based; design: dose 48 mmol/g, route intravenous
[22] = Tmax in Kunming mouse brain at 48 mmol/g, iv administered as single dose by HPLC analysis; type: ADME, organism-based

| K [1] [×10⁻² /hr] | half-life [2] [h] | K [3] [×10⁻² /min] | K [4] [×10⁻² /hr] | Ratio [5] | half-life [6] [h] | half-life [7] [h] | k el [8] [s⁻¹] | K [9] [×10⁻² /hr] | half-life [10] [h] | AUCt [11] [µg·min/g] | Ratio [12] | half-life [13] [h] | half-life [14] [h] | K [15] [×10⁻² /hr] | SMILES | also measured |
| --- | --- | --- | --- | --- | --- | --- | --- | --- | --- | --- | --- | --- | --- | --- | --- | --- |
| 7.15 | 9.7 | 4.16 | 3.36 | 2.254 | 0.278 | 43 | 0.000225 | 4.3 | 16.1 | 4183.3895 | 4.194 | 20.6 | 0.857 | 1.61 | CC(C)Cc1ccc(C(C)C(=O)OC(CO)C2OC(=O)C(O)=C2O)cc1 (configuration not stated) |  |
| 8.65 | 8.1 | 2.48 | 3.66 | 3.516 | 0.465 | 39.5 | 0.000262 | 5.58 | 12.4 | 6526.7422 | 4.965 | 18.9 | 0.737 | 1.76 | CC(C)Cc1ccc(C(C)C(=O)OCC(OC(=O)C(C)c2ccc(CC(C)C)cc2)C2OC(=O)C(O)=C2O)cc1 (configuration not stated) |  |
| 6.87 | 10.1 | 5.46 | 2.89 | 4.072 | 0.212 | 53.9 | 0.000307 | 4.27 | 16.2 | 7557.692 | 7.461 | 23.9 | 0.463 | 1.29 | C/C(=C(\CCOC(=O)C(C)c1ccc(CC(C)C)cc1)SSCc1ccccc1)N(C=O)CC(=O)OCC(OC(=O)C(C)c1ccc(CC(C)C)cc1)C1OC(=O)C(O)=C1O (configuration not stated) |  |

The next lines start with the compound.

| SMILES | K [1] [×10⁻² /hr] | half-life [2] [h] | K [3] [×10⁻² /min] | K [4] [×10⁻² /hr] | Ratio [5] | half-life [6] [h] | half-life [7] [h] | k el [8] [s⁻¹] | K [9] [×10⁻² /hr] | half-life [10] [h] | AUCt [11] [µg·min/g] | Ratio [12] | half-life [13] [h] | half-life [14] [h] | K [15] [×10⁻² /hr] | also measured |
| --- | --- | --- | --- | --- | --- | --- | --- | --- | --- | --- | --- | --- | --- | --- | --- | --- |
| CC(C)Cc1ccc(C(C)C(=O)OCC(O)C2OC(=O)C(O)=C2O)cc1 (configuration not stated) | 8.42 | 8.2 | 3.46 | 3.76 | 2.03 | 0.335 | 40.1 | 0.000248 | 4.67 | 14.8 | 3767.9842 | 2.619 | 18.4 | 0.777 | 1.73 |  |
| CC(C)Cc1ccc(C(C)C(=O)O)cc1 (configuration not stated) [IBUPROFEN] |  |  |  |  |  |  |  |  |  |  |  |  |  |  |  | Tmax [16]: 6.67 min; AUCt [17]: 1856.215 µg·min/g; AUC(0-t) [18]: 56800 ng·h/mL; Cmax [19]: 10700 ng/g; MRT [20]: 78.9 h; Cmax [21]: 28400 ng/mL; Tmax [22]: 0.417 h |
